# Measurements: ChEMBL document CHEMBL1148762, “Lysosome and HER3 (ErbB3) selective anticancer agent kahalalide F: semisynthetic modifications and antifungal lead-exploration studies” (J Med Chem, 2007)
# What was measured:
# [1] = test system: Candida albicans; assay: Antimicrobial activity against Candida albicans ATCC 90028; assay type: functional, organism-based
# [2] = test system: Mycobacterium intracellulare; assay: Antimicrobial activity against Mycobacterium intracellular ATCC 23068; assay type: functional, organism-based
# [3] = test system: Aspergillus fumigatus; assay: Antimicrobial activity against Aspergillus fumigatus ATCC 90906; assay type: functional, organism-based
# [4] = test system: Cryptococcus neoformans; assay: Antimicrobial activity against Cryptococcus neoformans ATCC 90113; assay type: functional, organism-based
# [5] = test system: KM12; assay: Cytotoxicity against human KM12 cells; assay type: functional
# In short: (§1)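 NCI Developmental Therapeutics Program cell panel. GI50 is the concentration that reduces growth of treated cells to half that of untreated controls. TGI is the concentration that completely halts growth.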
# [6] = test system: DU-145; assay: Cytotoxicity against human DU145 cells; assay type: functional; in short: as §1
# [7] = test system: HCC 2998; assay: Cytotoxicity against human HCC2998 cells; assay type: functional; in short: as §1
# [8] = test system: HT-29; assay: Cytotoxicity against human HT29 cells; assay type: functional; in short: as §1
# [9] = test system: NCI-H322M; assay: Cytotoxicity against human NCI-H322M cells; assay type: functional; in short: as §1
# [10] = test system: RPMI-8226; assay: Cytotoxicity against human RPMI8226 cells; assay type: functional; in short: as §1
# [11] = test system: SNB-75; assay: Cytotoxicity against human SNB75 cells; assay type: functional; in short: as §1
# [12] = test system: Hs-578T; assay: Cytotoxicity against human HS578T cells; assay type: functional; in short: as §1
# [13] = test system: UACC-257; assay: Cytotoxicity against human UACC257 cells; assay type: functional; in short: as §1
# [14] = test system: COLO 205; assay: Cytotoxicity against human COLO205 cells; assay type: functional; in short: as §1
# [15] = test system: PC-3; assay: Cytotoxicity against human PC3 cells; assay type: functional; in short: as §1
# [16] = test system: A549; assay: Cytotoxicity against human A549 cells; assay type: functional; in short: as §1
# [17] = test system: ACHN; assay: Cytotoxicity against human ACHN cells; assay type: functional; in short: as §1
# [18] = test system: SK-OV-3; assay: Cytotoxicity against human SK-OV3 cells; assay type: functional; in short: as §1
# [19] = test system: HCT-15; assay: Cytotoxicity against human HCT15 cells; assay type: functional; in short: as §1
smiles,measurement,setting,value
C/C=C1\NC(=O)[C@H](Cc2ccccc2)NC(=O)[C@@H](C(C)C)NC(=O)[C@@H]([C@@H](C)CC)NC(=O)[C@H](NC(=O)[C@H](NC(=O)[C@H](CCCNC(=O)c2cc3ccc(N(CC)CC)cc3oc2=O)NC(=O)[C@H]2CCCN2C(=O)[C@H](NC(=O)[C@@H](NC(=O)[C@@H](NC(=O)[C@H](NC(=O)CCCC(C)C)C(C)C)[C@@H](C)O)C(C)C)C(C)C)[C@@H](C)CC)[C@@H](C)OC(=O)[C@H](C(C)C)NC1=O,IC50,[1],> 11600 nM
same,IC50,[2],> 11600 nM
same,IC50,[3],> 11600 nM
same,IC50,[4],> 11600 nM
C/C=C1\NC(=O)[C@H](Cc2ccccc2)NC(=O)[C@@H](C(C)C)NC(=O)[C@@H]([C@@H](C)CC)NC(=O)[C@H](NC(=O)[C@H](NC(=O)[C@H](CCCN)NC(=O)[C@H]2CCCN2C(=O)[C@H](NC(=O)[C@@H](NC(=O)[C@@H](NC(=O)[C@H](NC(=O)CCCC(C)C)C(C)C)C(C)=O)C(C)C)C(C)C)[C@@H](C)CC)[C@@H](C)OC(=O)[C@H](C(C)C)NC1=O,IC50,[1],12400 nM
same,IC50,[2],> 20000 nM
same,IC50,[3],> 13600 nM
same,IC50,[4],4340 nM
O=C(O)c1cn(C2CC2)c2cc(N3CCNCC3)c(F)cc2c1=O [CIPROFLOXACIN],IC50,[2],420 nM
same,MBC,[2],> 1 µM
same,MIC,[2],1 µM
CC(=O)O[C@H]1C(=O)[C@@]2(C)[C@H]([C@H](OC(=O)c3ccccc3)[C@]3(O)C[C@H](OC(=O)[C@H](O)[C@@H](NC(=O)c4ccccc4)c4ccccc4)C(C)=C1C3(C)C)[C@]1(OC(C)=O)CO[C@@H]1C[C@@H]2O [PACLITAXEL],GI50,[5],4 nM
same,TGI,[5],15800 nM
same,GI50,[6],5 nM
same,TGI,[6],794 nM
same,GI50,[7],3 nM
same,TGI,[7],126 nM
same,GI50,[8],2 nM
same,TGI,[8],251 nM
same,GI50,[9],13 nM
same,TGI,[9],6310 nM
same,GI50,[10],2 nM
same,TGI,[10],5010 nM
same,GI50,[11],4 nM
same,TGI,[11],126 nM
same,GI50,[12],3 nM
same,TGI,[12],100 nM
same,GI50,[13],40 nM
same,TGI,[13],25100 nM
same,GI50,[14],3 nM
same,TGI,[14],316 nM
same,GI50,[15],4 nM
same,TGI,[15],10000 nM
same,GI50,[16],4 nM
same,TGI,[16],25100 nM
same,GI50,[17],398 nM
same,TGI,[17],12600 nM
same,GI50,[18],8 nM
same,TGI,[18],15800 nM
same,GI50,[19],158 nM
same,TGI,[19],15800 nM
C/C=C1\NC(=O)[C@H](Cc2ccccc2)NC(=O)[C@@H](C(C)C)NC(=O)[C@@H]([C@@H](C)CC)NC(=O)[C@H](NC(=O)[C@H](NC(=O)[C@H](CCCNCc2ccncc2)NC(=O)[C@H]2CCCN2C(=O)[C@H](NC(=O)[C@@H](NC(=O)[C@@H](NC(=O)[C@H](NC(=O)CCCC(C)C)C(C)C)[C@@H](C)O)C(C)C)C(C)C)[C@@H](C)CC)[C@@H](C)OC(=O)[C@H](C(C)C)NC1=O,IC50,[1],4190 nM
same,IC50,[2],> 20000 nM
same,IC50,[3],4260 nM
same,IC50,[4],2120 nM
